According to ChEMBL document CHEMBL4689842, “EUbOPEN Chemogenomics Library wave 1” (2021):
Values joined by “and” are separate entries in the source; they are usually repeats but may differ in a detail not shown here. Equal values may be shown once.

System: HEK-293T
Assay: Multiplex assay against HEK293T;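 as to Population Tubulin-Different-Phenotype (%): share of the cells with healthy nuclei that show this phenotype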
Assay type: toxicity, cell-based
Details: human
Summary of the method: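 Tubulin, mitochondrial-mass and membrane-permeability phenotypes are per cents of healthy-nucleus cells. Cells were gated by CellPathfinder machine learning into Hoechst high-intensity objects or normal cells, normal cells into healthy, pyknosed or fragmented nuclei, and pyknosed cells into mitotic or apoptotic. Before that, live cells stained at seeding with Hoechst33342, BioTracker Green Microtubule Cytoskeleton Dye, MitoTracker Red and Annexin V Alexa Fluor 680 were imaged on a CQ1 microscope at 37°C and 5% CO2 after compound addition.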

[1] = 12 h, 1 µM, compound concentration 1 uM, replicate 1
[2] = 12 h, 1 µM, compound concentration 1 uM, replicate 2
[3] = 12 h, 10 µM, compound concentration 10 uM, replicate 1
[4] = 12 h, 10 µM, compound concentration 10 uM, replicate 2
[5] = 24 h, 1 µM, compound concentration 1 uM, replicate 1
[6] = 24 h, 1 µM, compound concentration 1 uM, replicate 2
[7] = 24 h, 10 µM, compound concentration 10 uM, replicate 1
[8] = 24 h, 10 µM, compound concentration 10 uM, replicate 2
[9] = 48 h, 1 µM, compound concentration 1 uM, replicate 1
[10] = 48 h, 1 µM, compound concentration 1 uM, replicate 2
[11] = 48 h, 10 µM, compound concentration 10 uM, replicate 1
[12] = 48 h, 10 µM, compound concentration 10 uM, replicate 2

Structure (SMILES): O=C(NCCCC1CCCCC1)c1ccc(CNC(=O)c2cnn(-c3ccccc3)c2C(F)(F)F)cc1 [SR-321]
- Population Apoptotic (%) [1]: 40% and 29% and 42%
- Population Fragmented Nuclei (%) [1]: 15% [middle of 4 runs]
- Population Healthy Nuclei (%) [1]: 31% and 37% and 67%
- Population Hoechst High Intensity Objects (%) [1]: 14% [middle of 4 runs]
- Population Membrane Permeable-Phenotype (%) [1]: 2% and 0% and 3%
- Population Mitotic Cells (%) [1]: 59% and 70% and 57%
- Population Normal (%) [1]: 85% and 83% and 90% and 88%
- Total Cell Count [1]: 312 [middle of 4 runs]
- Population Apoptotic (%) [2]: 10% [middle of 4 runs]
- Population Fragmented Nuclei (%) [2]: 6% [middle of 4 runs]
- Population Healthy Nuclei (%) [2]: 42% [middle of 4 runs]
- Population Hoechst High Intensity Objects (%) [2]: 3% and 2% and 5%
- Population Membrane Permeable-Phenotype (%) [2]: 10% and 8% and 1%
- Population Mitochondria Different-Phenotype (%) [2]: 10% and 19% and 7%
- Population Mitotic Cells (%) [2]: 85% and 90% and 89% and 92%
- Population Normal (%) [2]: 96% and 97% and 94%
- Population Apoptotic (%) [3]: 50% [middle of 4 runs]
- Population Fragmented Nuclei (%) [3]: 16% [middle of 4 runs]
- Population Hoechst High Intensity Objects (%) [3]: 17% [middle of 4 runs]
- Population Membrane Permeable-Phenotype (%) [3]: 6% and 2% and 4%
- Population Mitotic Cells (%) [3]: 60% [middle of 4 runs]
- Population Normal (%) [3]: 86% and 81% and 82% and 89%
- Total Cell Count [3]: 302 [middle of 4 runs]
- Population Healthy Nuclei (%) [4]: 38% [middle of 4 runs]
- Population Hoechst High Intensity Objects (%) [4]: 4% and 2% and 3%
- Population Membrane Permeable-Phenotype (%) [4]: 5% and 3% and 0%
- Population Mitotic Cells (%) [4]: 86% [middle of 4 runs]
- Population Normal (%) [4]: 95% and 97% and 96%
- Population Tubulin-Different-Phenotype (%) [4]: 32% [middle of 4 runs]
- Population Fragmented Nuclei (%) [5]: 13% [middle of 4 runs]
- Population Healthy Nuclei (%) [5]: 42% and 36% and 81%
- Population Hoechst High Intensity Objects (%) [5]: 15% [middle of 4 runs]
- Population Membrane Permeable-Phenotype (%) [5]: 2% [middle of 4 runs]
- Population Mitotic Cells (%) [5]: 59% and 54% and 58% and 86%
- Population Normal (%) [5]: 87% and 83% and 84% and 93%
- Total Cell Count [5]: 361 [middle of 4 runs]
- Population Healthy Nuclei (%) [6]: 65% [middle of 4 runs]
- Population Hoechst High Intensity Objects (%) [6]: 2% and 3%
- Population Membrane Permeable-Phenotype (%) [6]: 11% [middle of 4 runs]
- Population Mitotic Cells (%) [6]: 82% and 89% and 94%
- Population Normal (%) [6]: 97% and 96%
- Population Tubulin-Different-Phenotype (%) [6]: 20% [middle of 4 runs]
- Population Apoptotic (%) [7]: 57% [middle of 4 runs]
- Population Fragmented Nuclei (%) [7]: 16% and 19% and 18%
- Population Membrane Permeable-Phenotype (%) [7]: 0% and 4% and 6%
- Population Mitotic Cells (%) [7]: 53% [middle of 4 runs]
- Population Normal (%) [7]: 81% and 80% and 85% and 93%
- Population Tubulin-Different-Phenotype (%) [7]: 59% and 53% and 26%
- Population Healthy Nuclei (%) [8]: 55% [middle of 4 runs]
- Population Hoechst High Intensity Objects (%) [8]: 3% and 4%
- Population Mitotic Cells (%) [8]: 73% and 81% and 95%
- Population Normal (%) [8]: 96% and 95%
- Population Tubulin-Different-Phenotype (%) [8]: 44% [middle of 4 runs]
- Population Apoptotic (%) [9]: 41% and 50% and 34%
- Population Fragmented Nuclei (%) [9]: 14% and 21% and 17%
- Population Healthy Nuclei (%) [9]: 34% and 40%
- Population Hoechst High Intensity Objects (%) [9]: 14% and 20%
- Population Membrane Permeable-Phenotype (%) [9]: 4% and 2%
- Population Mitochondria Different-Phenotype (%) [9]: 31% and 29%
- Population Mitotic Cells (%) [9]: 58% and 49% and 65%
- Population Normal (%) [9]: 85% and 79%
- Population Pyknosed Nuclei (%) [9]: 50% and 38% and 42%
- Population Tubulin-Different-Phenotype (%) [9]: 27% and 29%
- Total Cell Count [9]: 401 and 332 and 411
- Population Apoptotic (%) [10]: 9% and 8% and 13%
- Population Fragmented Nuclei (%) [10]: 6% and 5%
- Population Healthy Nuclei (%) [10]: 79% and 76% and 82%
- Population Hoechst High Intensity Objects (%) [10]: 3% and 5%
- Population Membrane Permeable-Phenotype (%) [10]: 8% and 6%
- Population Mitochondria Different-Phenotype (%) [10]: 3% and 7% and 6%
- Population Mitotic Cells (%) [10]: 90% and 91% and 86%
- Population Normal (%) [10]: 96% and 94%
- Population Pyknosed Nuclei (%) [10]: 13% and 17% and 11%
- Population Tubulin-Different-Phenotype (%) [10]: 18% and 22% and 15%
- Total Cell Count [10]: 377 and 459 and 394
- Population Apoptotic (%) [11]: 48% and 63% and 54%
- Population Fragmented Nuclei (%) [11]: 23% and 25%
- Population Healthy Nuclei (%) [11]: 28% and 27% and 18%
- Population Hoechst High Intensity Objects (%) [11]: 19% and 20% and 16%
- Population Membrane Permeable-Phenotype (%) [11]: 0% and 1%
- Population Mitochondria Different-Phenotype (%) [11]: 73% and 83%
- Population Mitotic Cells (%) [11]: 51% and 36% and 45%
- Population Normal (%) [11]: 80% and 79% and 83%
- Population Pyknosed Nuclei (%) [11]: 47% and 48% and 56%
- Population Tubulin-Different-Phenotype (%) [11]: 32% and 59%
- Total Cell Count [11]: 274 and 281 and 324
- Population Apoptotic (%) [12]: 30% and 26% and 20%
- Population Fragmented Nuclei (%) [12]: 6% and 5% and 8%
- Population Healthy Nuclei (%) [12]: 78% and 75% and 74%
- Population Hoechst High Intensity Objects (%) [12]: 3% and 2%
- Population Membrane Permeable-Phenotype (%) [12]: 5% and 2%
- Population Mitochondria Different-Phenotype (%) [12]: 27% and 41% and 31%
- Population Mitotic Cells (%) [12]: 69% and 73% and 79%
- Population Normal (%) [12]: 96% and 97%
- Population Pyknosed Nuclei (%) [12]: 15% and 19% and 17%
- Population Tubulin-Different-Phenotype (%) [12]: 50% and 52% and 49%
- Total Cell Count [12]: 396 and 327 and 349
